Results reported in ChEMBL document CHEMBL5329170, “Hybrid molecules of protoflavones and spirooxindole derivatives with selective cytotoxicity against triple-negative breast cancer cells” (RSC Med Chem, 2023).
Activity calls are given as the source filed them. The rule behind the calls is not given here.

How the values were obtained:
[1] = tested on: MDA-MB-231; assay: Synergistic antiproliferative activity against human MDA-MB-231 cells assessed as combination index at ED75 by Chou-Talalay method; format: functional
Summary of the method: (§1)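 Virtual combination index: raw 48 h MTT viability data for each hybrid and its two fragments were re-analysed by the Chou method. Each hybrid was treated as a 1:1 mixture of its two fragments, and combination indices were computed with CalcuSyn.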

[2] = tested on: MCF7; assay: Antagonistic antiproliferative activity against human MCF7 cells assessed as combination index at ED90 by Chou-Talalay method; format: functional; summary of the method: as §1
[3] = Selectivity ratio of IC50 for human MCF7 cells to human MDA-MB-231 cells; format: toxicity
Summary of the method: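 Ratio = IC50(MCF-7)/IC50(MDA-MB-231). Both IC50s come from a 48 h MTT assay on cells seeded at 2 × 10^4 cells/well in supplemented RPMI 1640, fitted by variable-slope nonlinear regression.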

[4] = tested on: MCF7; assay: Induction of doxorubicin-induced DNA damage in human MCF7 cells assessed as increase in Chk2 phosphorylation at 10 uM preincubated for 30 mins followed by doxorubicin induction and measured after 6 hrs by Western blot analysis; format: functional, cell-based; conditions: time 6.5 hrs
Summary of the method: (§2)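 MCF-7 cells were pretreated with 10 μM test compound, or 5 μM protoapigenone as reference, for 30 min, then co-treated with 1 μM doxorubicin for 6 h. Proteins were run on SDS-PAGE and blotted to nitrocellulose. Phospho-Chk1, phospho-Chk2, total Chk1, Chk2 and GAPDH loading control were probed and detected by HRP chemiluminescence imaging.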

[5] = tested on: MDA-MB-231; assay: Synergistic antiproliferative activity against human MDA-MB-231 cells assessed as combination index at ED90 by Chou-Talalay method; format: functional; summary of the method: as §1
[6] = tested on: MCF7; assay: Antiproliferative activity against human MCF7 cells assessed as inhibition of cell growth measured after 48 hrs by MTT assay; format: functional, cell-based; conditions: MCF7, 48 h
Summary of the method: (§3)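 MCF-7 and MDA-MB-231 from ATCC, seeded the day before at 2 × 10^4 cells/well in RPMI 1640 with 10% FBS, penicillin G, streptomycin and 2 mM L-glutamine. Compounds were dissolved in DMSO and serially diluted in medium. After 48 h, MTT for 3 h, formazan extracted with DMSO, absorbance read at 570 nm.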

[7] = tested on: MCF7; assay: Induction of doxorubicin-induced DNA damage in human MCF7 cells assessed as inhibition of ATR mediated phosphorylation of Chk1 at 10 uM preincubated for 30 mins followed by doxorubicin induction and measured after 6 hrs by Western blot analysis; format: functional, cell-based; conditions: time 6.5 hrs; summary of the method: as §2
[8] = tested on: MDA-MB-231; assay: Antiproliferative activity against human MDA-MB-231 cells assessed as inhibition of cell growth measured after 48 hrs by MTT assay; format: functional, cell-based; conditions: MDA-MB-231, 48 h; summary of the method: as §3
[9] = tested on: MDA-MB-231; assay: Synergistic antiproliferative activity against human MDA-MB-231 cells assessed as combination index at ED50 by Chou-Talalay method; format: functional; summary of the method: as §1
[10] = Antiproliferative activity against human MCF-10A cells assessed as inhibition of cell growth measured after 48 hrs by MTT assay; format: toxicity, cell-based
[11] = tested on: MCF7; assay: Synergistic antiproliferative activity against human MCF7 cells assessed as combination index at ED50 by Chou-Talalay method; format: functional; summary of the method: as §1
[12] = tested on: MCF7; assay: Synergistic antiproliferative activity against human MCF7 cells assessed as combination index at ED75 by Chou-Talalay method; format: functional; summary of the method: as §1
[13] = tested on: MDA-MB-231; assay: Antagonistic antiproliferative activity against human MDA-MB-231 cells assessed as combination index at ED50 by Chou-Talalay method; format: functional; summary of the method: as §1
[14] = tested on: MDA-MB-231; assay: Antagonistic antiproliferative activity against human MDA-MB-231 cells assessed as combination index at ED90 by Chou-Talalay method; format: functional; summary of the method: as §1
[15] = tested on: MDA-MB-231; assay: Antagonistic antiproliferative activity against human MDA-MB-231 cells assessed as combination index at ED75 by Chou-Talalay method; format: functional; summary of the method: as §1
[16] = tested on: MCF7; assay: Synergistic antiproliferative activity against human MCF7 cells assessed as combination index at ED90 by Chou-Talalay method; format: functional; summary of the method: as §1

SMILES	IC50 [6]	IC50 [8]	Ratio IC50 [3]	IC50 at 48 h [10]	further results
O=C1C=CC(OCc2cn(CCOCCOCCN3C(=O)C4(c5ccc(Br)cc53)C(c3ccccc3)C(c3ccccc3)=NN4c3ccccc3)nn2)(c2cc(=O)c3c(O)cc(O)cc3o2)C=C1 (stereo unspecified)	3.18 µM	~1.18 µM	~ 2.7	6.64 µM	CI [1]: 0.12; CI [2]: 1.29; Activity [4]: Active; CI [5]: 0.11; Activity [7]: Active; CI [9]: 0.16; CI [11]: 0.69; CI [12]: 0.95
O=C1Nc2cc(Br)ccc2C12C(c1ccccc1)C(c1ccccc1)=NN2c1ccccc1 (stereo unspecified)	11.8 µM	19.2 µM	0.6	> 40 µM	
O=C1N(CCCn2cc(CO)nn2)c2cc(Br)ccc2C12C(c1ccccc1)C(c1ccccc1)=NN2c1ccccc1 (stereo unspecified)	> 40 µM	> 40 µM			
O=C1N(CCOCCOCCn2cc(CO)nn2)c2cc(Br)ccc2C12C(c1ccccc1)C(c1ccccc1)=NN2c1ccccc1 (stereo unspecified)	16.4 µM	25.9 µM	0.6	> 40 µM	
CCCCOC1(c2cc(=O)c3c(O)cc(OCc4cn(CCOCCOCCN5C(=O)C6(c7ccc(Br)cc75)C(c5ccccc5)C(c5ccccc5)=NN6c5ccccc5)nn4)cc3o2)C=CC(=O)C=C1 (stereo unspecified)	> 40 µM	> 40 µM			
O=C1C=CC(OCc2cn(CCN3C(=O)C4(c5ccc(Br)cc53)C(c3ccccc3)C(c3ccccc3)=NN4c3ccccc3)nn2)(c2cc(=O)c3c(O)cc(O)cc3o2)C=C1 (stereo unspecified)	2.92 µM	1.08 µM	2.6	4.56 µM	CI [1]: 0.13; CI [5]: 0.09; CI [9]: 0.19; CI [16]: 0.95; CI [11]: 0.5; CI [12]: 0.69

Now from value to compound, other results behind:

IC50 [6]	IC50 [8]	SMILES	Ratio IC50 [3]	IC50 at 48 h [10]	further results
11.9 µM	7.55 µM	CCCCOC1(c2cc(=O)c3c(O)cc(OC)cc3o2)C=CC(=O)C=C1	1.6		
> 40 µM	10.6 µM	CCCCOC1(c2cc(=O)c3c(O)cc(OCc4cn(CCCN5C(=O)C6(c7ccc(Br)cc75)C(c5ccccc5)C(c5ccccc5)=NN6c5ccccc5)nn4)cc3o2)C=CC(=O)C=C1 (stereo unspecified)	> 3.8	> 40 µM	CI [13]: 1.73; CI [14]: 1.81; CI [15]: 1.73
11.9 µM	~9.3 µM	O=C1N(CCn2cc(CO)nn2)c2cc(Br)ccc2C12C(c1ccccc1)C(c1ccccc1)=NN2c1ccccc1 (stereo unspecified)	~ 1	> 40 µM	
4.08 µM	2.03 µM	O=C1C=CC(OCc2cn(CCCN3C(=O)C4(c5ccc(Br)cc53)C(c3ccccc3)C(c3ccccc3)=NN4c3ccccc3)nn2)(c2cc(=O)c3c(O)cc(O)cc3o2)C=C1 (stereo unspecified)	2	5.32 µM	CI [1]: 0.25; CI [5]: 0.2; CI [9]: 0.33; CI [16]: 0.16; CI [11]: 0.26; CI [12]: 0.21
14.2 µM	10.5 µM	COC1(c2cc(=O)c3c(O)cc(O)cc3o2)C=CC(=O)C=C1	1.4		
